Assay results: ChEMBL document CHEMBL2380254, “Optimization of tocotrienols as antiproliferative and antimigratory leads” (Eur J Med Chem, 2013)

Key:
[1] = tested on: MDA-MB-468; experiment: Growth inhibition of human MDA-MB-468 cells assessed as cell growth at 10 uM after 48 hrs by sulforhodamine B assay; assay type: functional; details: MDA-MB-468, 48 h, read-out: Activity
Outline: (§1)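 Single-dose NCI-60 screen: adherent cells in RPMI 1640 with 5% FBS were exposed to 10 µM for 48 h at 37 °C after a 24 h preincubation. They were fixed in situ with cold TCA (10% final), stained with 0.4% SRB in 1% acetic acid, solubilized in 10 mM Tris base, and read at 515 nm. Percent growth was taken relative to time-zero and control plates.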

[2] = tested on: BT-549; experiment: Growth inhibition of human BT549 cells assessed as cell growth at 10 uM after 48 hrs by sulforhodamine B assay; assay type: functional; details: BT-549, 48 h, read-out: Activity
Outline: (§2)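 NCI-60 single-dose screen at 10 µM: cells in RPMI 1640 with 5% FBS, preincubated 24 h, then exposed 48 h at 37 °C. TCA fixation (16% final for suspension cells), SRB staining, absorbance 515 nm. Percent growth relative to time-zero and untreated control plates; negative values indicate cell kill.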

[3] = tested on: CAKI-1; experiment: Growth inhibition of human CAKI-1 cells assessed as cell growth at 10 uM after 48 hrs by sulforhodamine B assay; assay type: functional; details: CAKI-1, 48 h, read-out: Activity; outline: as §2
[4] = tested on: SNB-19; experiment: Growth inhibition of human SNB19 cells assessed as cell growth at 10 uM after 48 hrs by sulforhodamine B assay; assay type: functional; details: SNB-19, 48 h, read-out: Activity
Outline: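 Single-dose NCI-60 test at 10 µM. Cells were grown in RPMI 1640 with 5% FBS and 2 mM L-glutamine, preincubated 24 h, with T0 plates TCA-fixed. Exposure was 48 h at 37 °C, 5% CO2. Cells were fixed with cold TCA (final 10%, 4 °C, 60 min), stained with SRB and read at 515 nm. Percent growth was taken relative to T0 and untreated control; negative values denote cell kill.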

[5] = tested on: SF-539; experiment: Growth inhibition of human SF539 cells assessed as cell growth at 10 uM after 48 hrs by sulforhodamine B assay; assay type: functional; details: SF-539, 48 h, read-out: Activity; outline: as §1
[6] = tested on: COLO 205; experiment: Growth inhibition of human COLO205 cells assessed as cell growth at 10 uM after 48 hrs by sulforhodamine B assay; assay type: functional; details: COLO 205, 48 h, read-out: Activity; outline: as §2
[7] = tested on: HOP-62; experiment: Growth inhibition of human HOP62 cells assessed as cell growth at 10 uM after 48 hrs by sulforhodamine B assay; assay type: functional; details: HOP-62, 48 h, read-out: Activity; outline: as §2
[8] = tested on: MOLT-4; experiment: Growth inhibition of human MOLT4 cells assessed as cell growth at 10 uM after 48 hrs by sulforhodamine B assay; assay type: functional; details: MOLT-4, 48 h, read-out: Activity
Outline: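 Single 10 µM dose applied to suspension cells in RPMI 1640 with 5% FBS and 2 mM L-glutamine for 48 h at 37 °C. Settled cells were fixed with 80% TCA (16% final), stained with SRB, and read at 515 nm. Percent growth was calculated against time-zero and untreated control optical densities.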

[9] = tested on: HL-60(TB); experiment: Growth inhibition of human HL-60(TB) cells assessed as cell growth at 10 uM after 48 hrs by sulforhodamine B assay; assay type: functional; details: HL-60, 48 h, read-out: Activity
Outline: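 NCI-60 single-dose screen run at 10 µM on HL-60(TB) suspension cells in RPMI 1640 with 5% FBS and 2 mM L-glutamine. Cells were preincubated for 24 h, with a time-zero plate fixed then. Exposure lasted 48 h at 37 °C. Settled cells were fixed with TCA (16% final), stained with SRB and read at 515 nm. Percent growth is relative to control and T0.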

[10] = Antiproliferative activity against mouse +SA cells by MTT assay; assay type: functional, cell-based; details: +SA cell
Outline: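 Mouse +SA mammary epithelial cells in serum-free DMEM/F12 with BSA, transferrin, insulin and EGF. Compounds from DMSO stock conjugated to BSA (overnight, 37 °C); 0–40 µM, final DMSO <0.1%. MTT 0.42 mg/mL for 4 h at 37 °C, isopropanol solubilization, OD 570 nm. Cell number from a standard curve; IC50 by non-linear regression.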

Row | Compound | growth at 10 µM [1] [%] | growth at 10 µM [2] [%] | growth at 10 µM [3] [%] | growth at 10 µM [4] [%] | growth at 10 µM [5] [%] | growth at 10 µM [6] [%] | growth at 10 µM [7] [%] | growth at 10 µM [8] [%] | growth at 10 µM [9] [%] | IC50 [10] [nM]
1 | COc1ccc(CCNCc2c(O)c(C)c(C)c3c2CC[C@@](C)(CC/C=C(\C)CC/C=C(\C)CCC=C(C)C)O3)cc1OC | 59.1 | 118 | 86.6 | 89.6 | 97 | 5.95 | 115 | 30.3 | 77.7 | 1700
2 | CC(C)=CCC/C(C)=C/CC/C(C)=C/CC[C@]1(C)CCc2c(CNCCc3ccc(O)cc3)c(O)c(C)c(C)c2O1 | 104 | 105 | 86.1 | 99.8 | 113 | 106 | 105 | 54.6 | 84 | 2300
3 | CC(C)=CCC/C(C)=C/CC/C(C)=C/CC[C@]1(C)CCc2c3c(c(C)c(C)c2O1)OCN(CCCCCCCCCCO)C3 | 91.9 | 108 | 78.9 | 95.7 | 97.6 | 100 | 90 | 79.5 | 88 | 4400
4 | CC(C)=CCC/C(C)=C/CC/C(C)=C/CC[C@]1(C)CCc2c3c(c(C)c(C)c2O1)OCN(CCCCCCCCCCCCO)C3 | 106 | 127 | 96.2 | 104 | 111 | 97.5 | 104 | 90.5 | 95 | > 5000
5 | CC(C)=CCC/C(C)=C/CC/C(C)=C/CC[C@]1(C)CCc2c3c(cc(C)c2O1)OCN(CCCCCCCCCCCCO)C3 | 77.4 | 114 | 78.3 | 92.7 | 102 | 71.2 | 86.9 | 48.5 | 27.6 | 2000
6 | CC(C)=CCC/C(C)=C/CC/C(C)=C/CC[C@]1(C)CCc2c3c(c(C)c(C)c2O1)OCN(CCc1ccc(O)cc1)C3 | 88.8 | 113 | 84.2 | 94.1 | 104 | 52.1 | 112 | 40.4 | 72.3 | 1500
7 | COc1ccc(CCN2COc3c(C)c(C)c4c(c3C2)CC[C@@](C)(CC/C=C(\C)CC/C=C(\C)CCC=C(C)C)O4)cc1OC | 95.1 | 115 | 88.5 | 104 | 103 | 86.7 | 85.7 | 76 | 79.4 | 1800
8 | CC(C)=CCC/C(C)=C/CC/C(C)=C/CC[C@]1(C)CCc2cc(O)c(C)c(C)c2O1 [GAMMA-TOCOTRIENOL] | 108 | 141 | 89.5 | 114 | 101 | 94.4 | 108 | 84.3 | 86.5 | 
9 | CC(C)=CCC/C(C)=C/CC/C(C)=C/CC[C@]1(C)CCc2c3c(cc(C)c2O1)OCN(CCCCCCCCCCO)C3 | 83.8 | 102 | 77.9 | 98.9 | 98.3 | 79.3 | 107 | 67.6 | 62.7 | 3600
